From ChEMBL document CHEMBL4350992, “Identification of Diketopiperazine-Containing 2-Anilinobenzamides as Potent Sirtuin 2 (SIRT2)-Selective Inhibitors Targeting the "Selectivity Pocket", Substrate-Binding Site, and NAD+-Binding Site” (J Med Chem, 2019) come the findings set out here.

Calls of active or inactive are those of the source. No cut-off for these calls is given here.

For data set [1], the target named is NAD-dependent protein deacylase sirtuin-5, mitochondrial (Homo sapiens) (UniProt Q9NXA8). Put plainly: Inhibition of human N-terminal His-tagged SIRT5 (37 to 310 residues) expressed in Escherichia coli at 100 uM using flour de lys succinyl as substrate incubated for 3 hrs measured up to 30 mins by fluorescence assay relative to control.
NAD-dependent protein deacylase sirtuin-5, mitochondrial (Homo sapiens), sequence (Q9NXA8 37-310 limits assumed): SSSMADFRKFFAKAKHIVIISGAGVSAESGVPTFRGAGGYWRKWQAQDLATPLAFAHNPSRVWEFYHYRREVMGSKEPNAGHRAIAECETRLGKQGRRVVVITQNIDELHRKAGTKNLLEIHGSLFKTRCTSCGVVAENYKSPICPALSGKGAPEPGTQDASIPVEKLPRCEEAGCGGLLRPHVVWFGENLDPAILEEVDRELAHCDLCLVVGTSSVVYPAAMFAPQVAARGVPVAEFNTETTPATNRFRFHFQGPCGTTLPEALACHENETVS
Data set [2] has as its target T1, NAD-dependent protein deacetylase sirtuin-1 (Homo sapiens) (UniProt Q96EB6).
T1 sequence (whole entry): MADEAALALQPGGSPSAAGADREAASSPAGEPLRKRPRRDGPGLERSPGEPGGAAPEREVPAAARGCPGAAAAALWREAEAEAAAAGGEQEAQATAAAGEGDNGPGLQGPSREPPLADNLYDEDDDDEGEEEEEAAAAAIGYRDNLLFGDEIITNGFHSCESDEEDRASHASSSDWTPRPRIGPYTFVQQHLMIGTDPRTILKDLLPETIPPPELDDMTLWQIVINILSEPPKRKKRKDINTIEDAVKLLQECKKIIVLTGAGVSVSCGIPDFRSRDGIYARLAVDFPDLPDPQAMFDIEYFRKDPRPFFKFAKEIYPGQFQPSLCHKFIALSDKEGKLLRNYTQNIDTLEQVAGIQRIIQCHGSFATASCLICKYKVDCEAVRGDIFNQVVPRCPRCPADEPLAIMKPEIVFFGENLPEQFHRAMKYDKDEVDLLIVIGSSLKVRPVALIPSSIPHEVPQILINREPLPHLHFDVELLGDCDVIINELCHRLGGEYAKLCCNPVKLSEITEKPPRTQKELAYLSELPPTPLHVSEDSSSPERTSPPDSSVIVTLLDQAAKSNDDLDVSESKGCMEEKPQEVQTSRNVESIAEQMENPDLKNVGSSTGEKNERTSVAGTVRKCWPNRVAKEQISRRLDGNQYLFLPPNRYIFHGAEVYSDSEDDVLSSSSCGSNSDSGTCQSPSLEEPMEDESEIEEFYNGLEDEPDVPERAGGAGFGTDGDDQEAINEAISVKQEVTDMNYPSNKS
Put plainly: Inhibition of human N-terminal His-tagged SIRT1 expressed in Escherichia coli at 100 uM using p53 (Arg-His-Lys-Lys(Ac)) (379 to 382 residues) as substrate incubated for 3 hrs measured up to 30 mins by fluorescence assay relative to control.

Data set [3] concerns the target T2, NAD-dependent protein deacetylase sirtuin-2 (Homo sapiens, UniProt Q8IXJ6).
T2 sequence (Q8IXJ6 whole entry): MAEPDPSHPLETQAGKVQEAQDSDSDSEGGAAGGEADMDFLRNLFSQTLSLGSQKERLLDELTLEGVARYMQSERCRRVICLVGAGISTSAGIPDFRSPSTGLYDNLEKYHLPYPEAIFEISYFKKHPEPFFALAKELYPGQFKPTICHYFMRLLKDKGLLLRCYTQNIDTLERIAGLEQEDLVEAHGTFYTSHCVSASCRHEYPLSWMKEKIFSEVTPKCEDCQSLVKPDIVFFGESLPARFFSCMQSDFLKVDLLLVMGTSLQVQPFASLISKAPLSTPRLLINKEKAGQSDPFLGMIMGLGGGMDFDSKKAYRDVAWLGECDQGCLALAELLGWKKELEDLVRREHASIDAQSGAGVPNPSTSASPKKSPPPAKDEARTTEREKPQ
Nature of the data set: Inhibition of human N-terminal His-tagged SIRT2 expressed in Escherichia coli using p53 (Gln-Pro-Lys-Lys(Ac)) (317 to 320 residues) as substrate incubated for 3 hrs measured up to 30 mins by fluorescence assay.

The target in data set [4] is T3, NAD-dependent protein deacetylase sirtuin-2 (Homo sapiens) (UniProt Q8IXJ6).
T3 sequence (whole entry): T2 sequence (Q8IXJ6 whole entry)
Put plainly: Inhibition of human N-terminal His-tagged SIRT2 expressed in Escherichia coli at 10 uM using p53 (Gln-Pro-Lys-Lys(Ac)) (317 to 320 residues) as substrate incubated for 3 hrs measured up to 30 mins by fluorescence assay relative to control.

The test system of data set [5] is MCF7. Put plainly: Growth inhibition of human MCF7 cells at 30 uM measured after 72 hrs by AlamarBlue assay relative to control. To be noted: MCF7, 72 h, read-out: GI. The class given is functional. Put shortly:
(§1)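 MCF-7 cells in DMEM with 10% FBS were seeded at 1×10³ cells/well. After 24 h at 37°C, 5% CO₂, compound in medium was added at varying concentrations for 72 h. AlamarBlue was then added for 3 h and fluorescence read (ex 540/em 590 nm). Percent growth was calculated from the readings, and GI50 from the dose response. Three independent determinations.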

In data set [6] the target is T3, NAD-dependent protein deacetylase sirtuin-2 (Homo sapiens). Put plainly: Competitive inhibition of human N-terminal His-tagged SIRT2 expressed in Escherichia coli up to uM using varying levels of p53 (Gln-Pro-Lys-Lys(Ac)) (317 to 320 residues) as substrate incubated for 3 hrs measured up to 30 mins in presence of NAD+ by Lineweaver-burk plot analysis. To be noted: in the assay text read “incubated for 45 mins” for “incubated for 3 hrs”. Put shortly: (§2)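 The Fluor de Lys SIRT2 assay was run with reaction time shortened to 45 min. The acetylated substrate concentration was varied at saturating NAD⁺. Inhibitor was tested at 0, 0.1, 0.4, 0.6 and 1 µM, or at 0, 0.02, 0.06, 0.1 and 0.4 µM. Ki was derived from Michaelis–Menten and Lineweaver–Burk plots.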

The target of data set [7] is T1, NAD-dependent protein deacetylase sirtuin-1 (Homo sapiens). Put plainly: Inhibition of human N-terminal His-tagged SIRT1 expressed in Escherichia coli at 50 uM using p53 (Arg-His-Lys-Lys(Ac)) (379 to 382 residues) as substrate incubated for 3 hrs measured up to 30 mins by fluorescence assay relative to control.
In data set [8] the target is T4, NAD-dependent protein deacetylase sirtuin-3, mitochondrial (Homo sapiens) (UniProt Q9NTG7).
T4 sequence (whole entry): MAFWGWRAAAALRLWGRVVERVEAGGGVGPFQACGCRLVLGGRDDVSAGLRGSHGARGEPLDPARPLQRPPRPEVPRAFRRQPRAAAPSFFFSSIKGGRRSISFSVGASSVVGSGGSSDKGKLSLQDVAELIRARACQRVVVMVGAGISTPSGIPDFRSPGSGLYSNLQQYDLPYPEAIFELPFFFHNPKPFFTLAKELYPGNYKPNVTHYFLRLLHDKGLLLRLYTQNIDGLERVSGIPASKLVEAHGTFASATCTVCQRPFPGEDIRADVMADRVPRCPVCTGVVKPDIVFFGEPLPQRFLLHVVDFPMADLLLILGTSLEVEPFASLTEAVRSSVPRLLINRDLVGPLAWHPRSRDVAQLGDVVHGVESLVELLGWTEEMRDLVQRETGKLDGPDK
Nature of the data set: Inhibition of human N-terminal His-tagged SIRT3 (102 to 399 residues) expressed in Escherichia coli at 100 uM using p53 (Gln-Pro-Lys-Lys(Ac)) (317 to 320 residues) as substrate incubated for 3 hrs measured up to 30 mins by fluorescence assay relative to control.

The target in data set [9] is T2, NAD-dependent protein deacetylase sirtuin-2. Put plainly: Inhibition of human N-terminal His-tagged SIRT2 expressed in Escherichia coli using p53 (Gln-Pro-Lys-Lys(Ac)) (317 to 320 residues) as substrate incubated for 3 hrs measured up to 30 mins in presence of NAD+ by fluorescence-based Michaelis-Menten plot analysis. To be noted: in the assay text read “incubated for 45 mins” for “incubated for 3 hrs”. Put shortly:
as §2

Data set [10] concerns the target T3, NAD-dependent protein deacetylase sirtuin-2 (Homo sapiens). Put plainly: Inhibition of human N-terminal His-tagged SIRT2 expressed in Escherichia coli at 1 uM using p53 (Gln-Pro-Lys-Lys(Ac)) (317 to 320 residues) as substrate incubated for 3 hrs measured up to 30 mins by fluorescence assay relative to control.
Data set [11] deals with N2a. Nature of the data set: Induction of neurite outgrowth in mouse Neuro2a cells at 0.2 to 2 uM measured after 24 to 48 hrs by microscopic analysis. The format is functional, cell-based. Put shortly:
(§3)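 N2a cells were plated at 1×10⁴ cells/mL in DMEM with 10% FBS, then switched to DMEM with 2% FBS for differentiation. Compound was added for 24 or 48 h and morphology scored by microscopy. A cell counted as differentiated if it had ≥1 neurite longer than twice the soma diameter; ≥100 cells were counted per condition. Triplicate experiments, mean ± SD, one-way ANOVA with Dunnett's test.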

Data set [12] is described as follows: Solubility of the compound in buffer/DMSO at 100 uM. The class given is physicochemical.
Data set [13] concerns the target T3, NAD-dependent protein deacetylase sirtuin-2 (Homo sapiens). Put plainly: Binding affinity to recombinant human full-length N-terminal His-tagged SIRT2 expressed in baculovirus infected Sf9 insect cells assessed as ADP ribose-compound complex formation measured after 5 mins in presence of NAD+ by MALDI-TOF analysis. In outline:
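Recombinant SIRT2 at 1.9 µM, 500 µM NAD⁺ and 1 mM compound were reacted for 5 min at 37°C in 40 mM sodium phosphate pH 7.0 with 240 mM NaCl, 120 mM imidazole, 0.2 mM DTT, 20% glycerol and 2% DMSO. Controls lacked compound, NAD⁺ or enzyme. Mixtures were diluted, desalted on C18 tips and analysed by MALDI-TOF in reflectron negative-ion mode with α-cyano-4-hydroxycinnamic acid matrix.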

Data set [14] has as its system MCF7. Put plainly: Growth inhibition of human MCF7 cells measured after 72 hrs by AlamarBlue assay. The class given is functional. Put shortly: as §1
For data set [15], the target named is T5, NAD-dependent protein deacetylase sirtuin-1 (Homo sapiens, UniProt Q96EB6).
T5 sequence (Q96EB6 whole entry): T1 sequence (whole entry)
Nature of the data set: Inhibition of human N-terminal His-tagged SIRT1 expressed in Escherichia coli using p53 (Arg-His-Lys-Lys(Ac)) (379 to 382 residues) as substrate incubated for 3 hrs measured up to 30 mins by fluorescence assay.

Data set [16] concerns the target Lysine-specific demethylase 5A (Homo sapiens) (UniProt P29375). Put plainly: Inhibition of human C-terminal FLAG-tagged KDM5A (1 to 1090 residues) expressed in baculovirus infected Sf9 insect cells at 2.5 to 100 uM using H3(1-21)K4(Me3)-GGK(Biotin)/2-OG as substrate measured after 1 hr by Alphalisa assay.
The target in data set [17] is Histone deacetylase (Homo sapiens) (UniProt Q13547+O15379+Q9UBN7+Q92769+Q9UQL6+Q8WUI4+Q9BY41+Q96DB2+P56524+Q9UKV0+Q969S8). Nature of the data set: Inhibition of HDAC in human HeLa cell nuclear extract at 2.5 to 100 uM using fluor de lys as substrate by fluorescence assay. The format is cell-free.
The subject of data set [18] is N2a. Put plainly: Induction of neurite outgrowth in mouse Neuro2a cells assessed as differentiated cells at 2 uM measured after 24 hrs by microscopic analysis (reference value: 2.53 +/- 0.76%). The format is functional. Put shortly: as §3
The subject of data set [19] is N2a. Nature of the data set: Induction of neurite outgrowth in mouse Neuro2a cells assessed as differentiated cells at 2 uM measured after 48 hrs by microscopic analysis (reference value: 4.18 +/- 1.67%). The class given is functional. Put shortly:
as §3

In data set [20] the target is T4, NAD-dependent protein deacetylase sirtuin-3, mitochondrial (Homo sapiens). Nature of the data set: Inhibition of human N-terminal His-tagged SIRT3 (102 to 399 residues) expressed in Escherichia coli at 50 uM using p53 (Gln-Pro-Lys-Lys(Ac)) (317 to 320 residues) as substrate incubated for 3 hrs measured up to 30 mins by fluorescence assay relative to control.

Lysine-specific demethylase 5A (Homo sapiens), sequence (P29375 whole entry, the tested form may be a part): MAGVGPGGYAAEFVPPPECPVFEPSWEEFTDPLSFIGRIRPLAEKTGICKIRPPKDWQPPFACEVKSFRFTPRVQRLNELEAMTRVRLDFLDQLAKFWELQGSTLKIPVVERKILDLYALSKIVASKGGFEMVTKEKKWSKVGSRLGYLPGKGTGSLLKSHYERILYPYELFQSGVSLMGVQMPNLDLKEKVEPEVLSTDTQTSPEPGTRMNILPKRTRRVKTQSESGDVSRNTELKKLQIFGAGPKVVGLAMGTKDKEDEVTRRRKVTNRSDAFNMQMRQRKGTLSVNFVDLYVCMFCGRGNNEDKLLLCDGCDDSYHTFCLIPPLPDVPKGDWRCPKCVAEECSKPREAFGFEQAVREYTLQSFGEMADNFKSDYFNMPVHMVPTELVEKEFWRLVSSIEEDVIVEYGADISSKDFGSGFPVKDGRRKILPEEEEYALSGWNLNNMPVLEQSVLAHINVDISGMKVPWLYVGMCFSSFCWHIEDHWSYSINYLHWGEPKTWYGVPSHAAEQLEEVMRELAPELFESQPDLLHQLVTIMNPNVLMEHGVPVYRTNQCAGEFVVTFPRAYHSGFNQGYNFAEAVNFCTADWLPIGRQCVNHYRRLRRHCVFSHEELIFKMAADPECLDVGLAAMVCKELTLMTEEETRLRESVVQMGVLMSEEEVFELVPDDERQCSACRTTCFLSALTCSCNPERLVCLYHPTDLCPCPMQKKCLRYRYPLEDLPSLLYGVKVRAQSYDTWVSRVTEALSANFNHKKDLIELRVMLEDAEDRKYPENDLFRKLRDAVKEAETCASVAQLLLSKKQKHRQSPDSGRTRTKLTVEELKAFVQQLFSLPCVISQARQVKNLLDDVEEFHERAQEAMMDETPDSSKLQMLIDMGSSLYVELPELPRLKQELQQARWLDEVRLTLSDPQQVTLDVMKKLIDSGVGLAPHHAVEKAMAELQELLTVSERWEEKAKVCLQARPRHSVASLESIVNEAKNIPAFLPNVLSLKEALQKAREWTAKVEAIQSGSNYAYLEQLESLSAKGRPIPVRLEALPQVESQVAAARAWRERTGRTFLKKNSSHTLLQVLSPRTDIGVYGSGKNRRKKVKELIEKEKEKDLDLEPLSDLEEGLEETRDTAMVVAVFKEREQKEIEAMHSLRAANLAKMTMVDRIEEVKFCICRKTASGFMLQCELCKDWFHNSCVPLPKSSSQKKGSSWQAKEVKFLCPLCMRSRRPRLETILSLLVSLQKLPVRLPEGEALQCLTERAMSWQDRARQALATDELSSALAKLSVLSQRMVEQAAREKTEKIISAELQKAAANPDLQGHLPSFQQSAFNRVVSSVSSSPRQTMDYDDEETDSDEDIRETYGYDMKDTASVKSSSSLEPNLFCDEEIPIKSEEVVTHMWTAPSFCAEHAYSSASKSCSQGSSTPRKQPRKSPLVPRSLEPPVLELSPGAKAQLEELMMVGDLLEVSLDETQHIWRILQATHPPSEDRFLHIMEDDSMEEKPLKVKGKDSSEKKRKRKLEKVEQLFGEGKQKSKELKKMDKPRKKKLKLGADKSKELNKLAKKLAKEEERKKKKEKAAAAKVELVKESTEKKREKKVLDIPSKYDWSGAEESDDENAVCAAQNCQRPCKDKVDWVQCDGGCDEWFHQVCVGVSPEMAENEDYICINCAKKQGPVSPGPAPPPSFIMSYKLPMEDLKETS

With `O=C(CNC(=O)c1ccccc1Nc1cccc(OCCc2ccccc2)c1)NCCCC[C@@H]1NC(=O)CNC1=O`, the inhibition in data set [1] was determined as 2%; in [2] it was 13%; in [4], 92%; in [7], 9%; in data set [8], 17%; in data set [10] it was 59%. In [3], this compound displayed an IC50 of 600 nM. Moreover, the inhibition of growth at 30 µM in the data set on MCF7 [5] stood at 40%. In addition, in data set [6], the inhibition result is “Active”. Further, in data set [9], the Ki came out at 470 nM. Also, the outcome in the data set on N2a [11] was inactive.

`C[C@H](NC(=O)[C@H](CCCCNC(=O)CNC(=O)c1ccccc1Nc1cccc(OCCc2ccccc2)c1)NC(=O)OCc1ccccc1)C(N)=O`: the inhibition in data set [1] amounted to 6%; in data set [2], 51%; in [8], 61%. Besides, the solubility result in [12] is “Insoluble”.

Take `O=C1CNC(=O)[C@H](CCCCNC(=S)CNC(=O)c2ccccc2Nc2cccc(OCCc3ccccc3)c2)N1`: the inhibition in data set [1] was found to be 0%; in data set [7] it was 41%; in data set [10] it was 73%. In addition, the result in [13] was Active. The IC50 turned out to be 310 nM in [3] and 77400 nM in data set [15]. Besides, the “growth inhibition (GI)” value with MCF7 [14] is “Dose-dependent effect”. In the data set with MCF7 [14] (MCF7, 72 h), this compound showed a GI50 of 11500 nM. For the same compound, the inhibition of growth at 30 µM in the data set on MCF7 [5] came to 96%. For the same compound, the inhibition entry in [6] is “Active”. In addition, the inhibition entry in data set [16] and in data set [17] was “inactive” each time. Further, in [9], the Ki amounted to 68 nM. Besides, the Activity with N2a [18] was found to be 4.54%; in the data set on N2a [19], 12.27%.

Consider `Cc1cc(C)nc(SCC(=O)Nc2cccc(Nc3ccccc3C(N)=O)c2)n1`, for which the inhibition came out at 16% in data set [1]; 28% in data set [2]; 63% in data set [20]; 93% in data set [4]; 16% in data set [7]; 80% in data set [8]. The compound further displayed an inhibition in data set [10] of 47%. For the same compound, inhibition in [3] was half-maximal at 1180 nM (IC50).
